# Data taken from PubChem BioAssay AID1385 (PCMD, 2008).
# Hit rate of the full screen: of about 200,000 compounds, about 170 (0.085%) were called active.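 Rule for the calls: active = inhibition above 40% at the single screening dose; inactive = the rest.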 The entries come from a sample that favours actives as a whole.
# Biological target: DNA repair protein RAD51 homolog 1 (Homo sapiens) (UniProt Q06609)
# Test: human RAD51 strand exchange inhibitors, primary screen, biochemical, fluorescence (AID 1385);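 note: 0% = DMSO control wells and 100% = blanks with heterologous ssDNA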
# Conditions: hRad51 DNA strand exchange, fluorescence dequenching; at 10 µM; hits give high values
# Outline: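 Test system – preformed human Rad51 ssDNA filaments · Reagent – Donor/quencher-labelled 47-bp dsDNA substrate · Incubation – 37 °C 15-min filament assembly, 30-min compound preincubation, 15-min exchange · Signal – FRET fluorescence dequenching, excitation 485 nm, emission 520 nm · Read-out – percent inhibition from fluorescence, normalised to plate control and blank means · Benchmarks – plate control and blank wells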
# Chain of DNA repair protein RAD51 homolog 1 (Homo sapiens) (Q06609 whole entry, looked up): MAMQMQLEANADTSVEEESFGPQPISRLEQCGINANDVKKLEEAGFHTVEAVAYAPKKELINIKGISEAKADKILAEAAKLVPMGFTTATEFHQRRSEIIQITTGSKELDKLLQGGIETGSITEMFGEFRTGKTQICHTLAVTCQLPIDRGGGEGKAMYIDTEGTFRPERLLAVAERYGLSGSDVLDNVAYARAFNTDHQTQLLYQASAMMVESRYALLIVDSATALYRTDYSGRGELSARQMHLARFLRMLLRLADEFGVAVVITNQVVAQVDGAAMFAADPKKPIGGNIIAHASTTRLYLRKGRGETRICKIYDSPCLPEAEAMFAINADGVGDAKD
row,SMILES,inhibition
1,COc1ccc2nc(NC(=O)NC3CCCCC3)sc2c1,-16.2% (inactive)
2,O=C(Cc1cccc2ccccc12)NNC(=O)Nc1ccc(Cl)cc1,18.3% (inactive)
3,O=C(N/N=C/c1ccco1)c1csc2c1CCCC2,7.09% (inactive)
4,COc1ccc(C(=O)O/N=C(\N)Cc2ccc(Cl)cc2Cl)cc1OC,1.56% (inactive)
5,CCn1c(=O)c2cc(C(=O)Nc3cccc(C(C)=O)c3)sc2c2ccccc21,-1.26% (inactive)
6,O=C(Cn1cnc2ccccc2c1=O)Nc1cccc(S(=O)(=O)N2CCCCC2)c1,11.5% (inactive)
7,COc1ccc(CN(Cc2ccc(OC)cc2)C(=O)c2cccs2)cc1,2.36% (inactive)
8,N#Cc1ccc(Oc2ccc(C(F)(F)F)cc2NC(=O)c2ccc(F)cc2)cc1,18.6% (inactive)
9,CC(C)CC(=O)NC(=S)NCc1ccccc1,1.47% (inactive)
10,CC(NC(=O)C(=O)Nc1nccs1)c1ccccc1 (stereo not given),2.32% (inactive)
11,Fc1ccccc1/C=N/n1c(-c2cccnc2)n[nH]c1=S,5.39% (inactive)
12,COCc1cc(=O)[nH]c(-c2ccc(C(F)(F)F)cc2)n1,7.88% (inactive)
13,COc1cccc(C(=O)Nc2ccc(NC(=O)c3ccco3)cn2)c1,-3.19% (inactive)
14,CCN(CC)CCOc1ccc2c(c1)C(=NNC(=O)c1ccccn1)c1cc(OCCN(CC)CC)ccc1-2,99% (active)
15,CCC(=O)NC(=Nc1nc2ccccc2s1)NC(=O)CC,-4.35% (inactive)
16,O=C1[C@@H]2C(c3cccnc3)=NO[C@@H]2C(=O)N1c1ccc(Cl)cc1Cl,-42% (inactive)
17,S=C(NCCc1ccccc1)Nc1ccccc1,15.1% (inactive)
18,Cn1c(=O)c(=O)n(C)c2cc(S(=O)(=O)NCCN3CCN(c4ccccc4F)CC3)ccc21,0.68% (inactive)
19,COC(=O)C1=C[C@@H](C(=O)OC)[C@@H]2C3=C(C(=O)[C@]2(C)NC(=O)c2ccccc2)[C@H](C)n2c(=O)n(C)c(=O)n2[C@@H]3C1,-1.64% (inactive)
20,O=C(O)c1ccc(/C=N/Nc2nc(N3CCCCC3)nc(N3CCCCC3)n2)cc1,8.17% (inactive)
21,CCc1nc(NCCO)c(C#N)c2c1CCCC2,18.4% (inactive)
22,CCCc1ccc(C(=O)[C@@H]2[C@@H](C(C)=O)N3c4ccc(F)cc4C=C[C@@H]3[C@@]23C(=O)Nc2ccccc23)cc1,10.1% (inactive)
23,O=S(=O)(c1cccc(-c2nnc3n2CCCCC3)c1)N1CCOCC1,6.72% (inactive)
24,O=C(c1ccc(F)cc1)n1c(=S)nc2ccccn21,15.3% (inactive)
25,CC(C)(C)c1cc(C(=O)NN)n(Cc2ccc(Cl)cc2Cl)n1,9.98% (inactive)

row,SMILES,inhibition
1,CCn1c(SCC(=O)Nc2sc(C)c(C)c2C#N)nnc1C1CC1,-26.7% (inactive)
2,CCOc1cc(NC(=O)c2ccccn2)c(OCC)cc1NC(=O)c1ccc(OC)cc1,0.44% (inactive)
3,COc1ccccc1-n1cn[nH]c1=S,26.3% (inactive)
4,Cc1c(NC(=O)CN2C(=O)C(=O)N(Cc3ccccc3)C2=O)c(=O)n(-c2ccccc2)n1C,1.05% (inactive)
5,CC(=O)N/C(=C\c1ccc(F)cc1)C(=O)NC(Cc1ccccc1)C(=O)O (stereo not given),5.67% (inactive)
6,Cc1cc(N)n(-c2ccc(S(=O)(=O)N3CCCC3)cc2[N+](=O)[O-])n1,4.97% (inactive)
7,COC(=O)c1sccc1NC(=O)CC1C(=O)NCCN1C(=O)Nc1ccc(F)cc1F (stereo not given),1.89% (inactive)
8,O=S(=O)(Cc1noc(-c2ccc(OC(F)(F)F)cc2)n1)c1ccc(F)cc1,-2.58% (inactive)
9,COc1ccccc1-n1c(SCC(=O)O)nc2sc3c(c2c1=O)CCC3,4.79% (inactive)
10,O=C1/C(=C/c2coc3ccc(O)cc3c2=O)SC(=S)N1c1ccccc1,-16.3% (inactive)
11,O=C(CCNc1n[nH]c(=O)[nH]c1=O)N/N=C\c1ccc(Br)cc1,-0.51% (inactive)
12,COc1ccc(CN2CCOC2=O)cc1OC,-3.27% (inactive)
13,C/C=C/C(=O)Nc1ccc(N2CCN(c3ccc(C(F)(F)F)cn3)CC2)nc1,19.9% (inactive)
14,Clc1ccc(C[n+]2cc(-c3ccccc3)n3c2CCC3)cc1,18.9% (inactive)
15,CSC1=NCCN1C(=O)c1ccc(S(=O)(=O)N2CCOCC2)cc1,-4.11% (inactive)
16,O=C1N[C@H](Cc2ccccc2)C(=O)N[C@H]1Cc1cn(S(=O)(=O)c2ccccc2)c2ccccc12,-3.92% (inactive)
17,C/C(Cc1ccccc1)=N\NC(=O)CNC(=O)c1ccccc1Cl,11.3% (inactive)
18,CC(C)(C)c1cc(NC(=O)NN2CCOCC2)nn1-c1c(Cl)cc(Cl)cc1Cl,-14% (inactive)
19,NC(=O)c1ccc(-c2csnn2)cc1,9.52% (inactive)
20,NC(=O)c1nnsc1-c1ccc(-c2snnc2C(N)=O)cc1,-31.9% (inactive)
21,Cc1nc2cc(NC(=O)Nc3cccc(F)c3)ccc2n1C,2.24% (inactive)
22,CCOC(=O)COc1nc(C)cc(C(F)(F)F)c1C#N,-33.8% (inactive)
23,CC(C)S(=O)(=O)c1csc(NC(=O)Nc2ccc(Cl)cc2)c1Cl,-3.14% (inactive)
24,Cc1cc(C)cc(NC(=O)NC2CCN(CC(=O)Nc3cccc(Cl)c3C)CC2)c1,-8.77% (inactive)
25,COC(=O)[C@H](CC(C)C)NC(=O)N1CCCCC1C (stereo not given in full),-6.96% (inactive)
